ChEMBL document CHEMBL1158477, “Synthesis, in vivo evaluation, and molecular modeling studies of new pyrazolo[5,1-c][1,2,4]benzotriazine 5-oxide derivatives. Identification of a bifunctional hydrogen bond area related to the inverse agonism” (J Med Chem, 2009)

Assays:
Bos taurus = organism: Bos taurus; assay: Displacement of [3H]flumazenil from GABAA/Benzodiazepine receptor in bovine brain at 10 uM
Summary of the method: (§1)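 Bovine brain membranes; displacement of specific [3H]flumazenil (Ro15-1788) binding. Percent inhibition measured at 10 μM; Ki determined only when inhibition at that concentration exceeded 80%. Ki given as mean ± SEM of five determinations.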

[1] = Displacement of [3H]flumazenil from GABAA/Benzodiazepine receptor in bovine brain; design: species or system Bos taurus; summary of the method: as §1
Mus musculus [2] = assay: Effect on motor coordination in CD1 albino mouse assessed as number of falls form rotarod at 10 mg/kg, po […] measured for 30 seconds after 30 mins of dosing by rotarod test; format: functional; conditions: 10 mg/kg
Summary of the method: (§2)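 Rota-rod in male CD-1 mice with a pretest. Test substance given po in 1% CMC; falls from the rotating rod counted over 30 s, assessed 30 min after treatment.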

Mus musculus [3] = assay: Effect on motor coordination in CD1 albino mouse assessed as number of falls form rotarod at 30 mg/kg, po […] measured for 30 seconds after 30 mins of drug infusion by rotarod test; format: functional; conditions: 30 mg/kg; summary of the method: as §2
Mus musculus [4] = assay: Anticonvulsant activity against pentylenetetrazole-induced shock in CD1 albino mouse assessed as shock latency at 10 mg/kg, po preincubated for 30 mins before pentylenetetrazole challenge measured for 30 mins (RVb=253.1 +/- 13 seconds); format: functional; conditions: 10 mg/kg
Mus musculus [5] = assay: Anticonvulsant activity against pentylenetetrazole-induced shock in CD1 albino mouse assessed as shock latency at 30 mg/kg, po preincubated for 30 mins before pentylenetetrazole challenge measured for 30 mins (RVb=253.1 +/- 13 seconds); format: functional; conditions: 30 mg/kg
Mus musculus [6] = assay: Anticonvulsant activity against pentylenetetrazole-induced convulsions in CD1 albino mouse assessed as convulsion latency at 10 mg/kg, po preincubated for 30 mins before pentylenetetrazole challenge measured for 30 mins (RVb=599 +/- 37.6 seconds); format: functional; conditions: 10 mg/kg
Mus musculus [7] = assay: Anticonvulsant activity against pentylenetetrazole-induced convulsions in CD1 albino mouse assessed as convulsion latency at 30 mg/kg, po preincubated for 30 mins before pentylenetetrazole challenge measured for 30 mins (RVb=599 +/- 37.6 seconds); format: functional; conditions: 30 mg/kg
Mus musculus [8] = assay: Effect on spontaneous motility in CD1 albino mouse assessed as number of movement on plane board at 10 mg/kg, po after 30 mins by hole-board test; format: functional; conditions: 10 mg/kg
Summary of the method: (§3)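 Hole-board test in male CD-1 mice: animals placed singly on the board and allowed to explore panel and holes. Test run 30 min after po dosing in 1% CMC (10 mL/kg). Hole entries (curiosity) and plane movements (spontaneous motility) counted; 10 mice per group, compared with CMC controls.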

Mus musculus [9] = assay: Effect on spontaneous motility in CD1 albino mouse assessed as number of movement on plane board at 30 mg/kg, po after 30 mins by hole-board test; format: functional; conditions: 30 mg/kg; summary of the method: as §3
Mus musculus [10] = assay: Effect on spontaneous motility in CD1 albino mouse assessed as number of movement on plane board at 50 mg/kg, po after 30 mins by hole-board test; format: functional; summary of the method: as §3
Mus musculus [11] = assay: Effect on spontaneous motility in CD1 albino mouse assessed as number of movement on plane board at 100 mg/kg, po after 30 mins by hole-board test; format: functional; summary of the method: as §3
Mus musculus [12] = assay: Effect on explorative capacity in CD1 albino mouse assessed as curiosity-related number of head plugging activity on hole at 10 mg/kg, po after 30 mins by hole-board test; format: functional; conditions: 10 mg/kg; summary of the method: as §3
Mus musculus [13] = assay: Effect on explorative capacity in CD1 albino mouse assessed as curiosity-related number of head plugging activity on hole at 30 mg/kg, po after 30 mins by hole-board test; format: functional; conditions: 30 mg/kg; summary of the method: as §3
Mus musculus [14] = assay: Effect on explorative capacity in CD1 albino mouse assessed as curiosity-related number of head plugging activity on hole at 50 mg/kg, po after 30 mins by hole-board test; format: functional; summary of the method: as §3
Mus musculus [15] = assay: Effect on explorative capacity in CD1 albino mouse assessed as curiosity-related number of head plugging activity on hole at 100 mg/kg, po after 30 mins by hole-board test; format: functional; summary of the method: as §3

SMILES | Activity (Bos taurus) [%] | Ki [1] [nM] | also measured
[O-][n+]1nc2c(I)cnn2c2cc(OCc3ccco3)ccc21 | > 80 | 0.8 | –
CCOc1ccc2c(c1)n1ncc(C(=O)OCc3cccs3)c1n[n+]2[O-] | > 80 | 0.85 | –
COc1ccccc1COC(=O)c1ccc2c(c1)n1ncc(C(F)(F)F)c1n[n+]2[O-] | > 80 | 5.8 | –
CCOC(=O)c1cnn2c1n[n+]([O-])c1ccc(OCc3ccccc3)cc12 | > 80 | 2.1 | –
Cc1ccc2c(c1)n1ncc(C(=O)OCc3cccs3)c1n[n+]2[O-] | > 80 | 1.41 | –
CCOc1cnn2c1n[n+]([O-])c1ccc(C(=O)OCc3ccccc3OC)cc12 | > 80 | 0.31 | –
CC(Oc1ccc2c(c1)n1ncc(I)c1n[n+]2[O-])c1ccccc1 (single isomer, unassigned; (-)) | – | 2.1 | Activity (Mus musculus [2]): 2; Activity (Mus musculus [3]): 1.6; Activity (Mus musculus [4]): 513 s; Activity (Mus musculus [5]): 323.7 s; Activity (Mus musculus [6]): 1078 s; Activity (Mus musculus [7]): 549.2 s; Activity (Mus musculus [8]): 61.9; Activity (Mus musculus [9]): 56.8; Activity (Mus musculus [10]): 44; Activity (Mus musculus [11]): 59.2; Activity (Mus musculus [12]): 27; Activity (Mus musculus [13]): 34.5; Activity (Mus musculus [14]): 13.3; Activity (Mus musculus [15]): 22.9
[O-][n+]1nc2c(I)cnn2c2cc(OCc3ccccc3OC(F)(F)F)ccc21 | > 80 | 6.6 | –
[O-][n+]1nc2c(I)cnn2c2cc(OCCc3ccccc3)ccc21 | > 80 | 43 | –
CC(Cc1ccccc1)Oc1ccc2c(c1)n1ncc(I)c1n[n+]2[O-] (racemic) | > 80 | 103 | –
CC(COc1ccc2c(c1)n1ncc(I)c1n[n+]2[O-])c1ccccc1 (racemic) | > 80 | 160 | –
[O-][n+]1nc2c(-c3ccsc3)cnn2c2cc(Oc3ccccc3)ccc21 | > 80 | 68 | –
[O-][n+]1nc2c(I)cnn2c2cc(OCc3ccc(Cl)cc3)ccc21 | > 80 | 11 | –
[O-][n+]1nc2c(Cl)cnn2c2cc(-c3ccccc3)ccc21 | 45 | – | –
COc1ccccc1COC(=O)c1ccc2c(c1)n1ncc(Cl)c1n[n+]2[O-] | > 80 | 1 | –
[O-][n+]1nc2c(I)cnn2c2cc(Oc3ccc4ccccc4c3)ccc21 | > 80 | 94 | –
[O-][n+]1nc2c(I)cnn2c2cc(OCc3cccs3)ccc21 | > 80 | 1.2 | –
O=C(OCc1cccs1)c1cnn2c1n[n+]([O-])c1ccc(Oc3ccccc3)cc12 | > 80 | 0.7 | –
COc1ccccc1COc1ccc2c(c1)n1ncc(I)c1n[n+]2[O-] | > 80 | 0.42 | –
